The source made the active and inactive calls. No cut-off for these calls is given here.
Assays:
[1] = test system: Mus musculus; assay: Antipsychotic activity in mouse assessed as change in methamphetamine-induced hyperactivity at 50 mg/kg, po relative to control; format: functional
Summary of the method: (§1)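 Mice were premedicated po with the test compound, then given methamphetamine 3 mg/kg sc. Motor activity was counted in photocell chambers, three mice per chamber and nine per dose. Counts are mean ± SE, expressed as % change from methamphetamine-only controls. Analysis was ANOVA followed by t test or Mann-Whitney U, with p < 0.05.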

[2] = test system: Mus musculus; assay: Antipsychotic activity in mouse assessed as change in methamphetamine-induced hyperactivity at 5 mg/kg, po relative to control; format: functional, organism-based; parameters: dose 5 mg/kg; summary of the method: as §1
[3] = test system: Mus musculus; assay: Antidepressant activity in pargyline-pretreated mouse assessed as potentiation of DL-DOPA-induced jumping, fighting and squeaking at 25 mg/kg, po treated 4 hrs prior to DL-DOPA-challenge; format: functional, organism-based; parameters: dose 25 mg/kg
Summary of the method: (§2)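 Mice were pretreated with pargyline 40 mg/kg po, given the test drug po 4 hr before the challenge, then challenged with DL-Dopa 200 mg/kg. The motor response (motor activity, jumping, fighting, squeaking/irritability) was graded slight (1), moderate (2) or marked (3). Four mice per dose.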

[4] = test system: Mus musculus; assay: Antidepressant activity in pargyline-pretreated mouse assessed as potentiation of DL-DOPA-induced jumping, fighting and squeaking at 100 mg/kg, po treated 4 hrs prior to DL-DOPA-challenge; format: functional, organism-based; parameters: dose 100 mg/kg; summary of the method: as §2
[5] = test system: Mus musculus; assay: Antidepressant activity in pargyline-pretreated mouse assessed as potentiation of serotonin-induced tremor, head movements, abducted limbs and irritability at 100 mg/kg, po treated 1 hr prior to serotonin-challenge; format: functional, organism-based; parameters: dose 100 mg/kg
Summary of the method: (§3)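 Mice received pargyline 40 mg/kg po, then the test drug po. They were challenged with 5-hydroxytryptophan 100 mg/kg ip either 1 or 4 hr later. Central responses were rated on the 1–3 scale (slight, moderate, marked). Three mice per dose.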

[6] = test system: Mus musculus; assay: Antidepressant activity in pargyline-pretreated mouse assessed as potentiation of DL-DOPA-induced jumping, fighting and squeaking at 5 mg/kg, po treated 4 hrs prior to DL-DOPA-challenge; format: functional, organism-based; parameters: dose 5 mg/kg; summary of the method: as §2
[7] = test system: Mus musculus; assay: Antidepressant activity in pargyline-pretreated mouse assessed as potentiation of DL-DOPA-induced jumping, fighting and squeaking at 10 mg/kg, po treated 4 hrs prior to DL-DOPA-challenge; format: functional, organism-based; parameters: dose 10 mg/kg; summary of the method: as §2
[8] = test system: Mus musculus; assay: Antidepressant activity in pargyline-pretreated mouse assessed as potentiation of serotonin-induced tremor, head movements, abducted limbs and irritability at 25 mg/kg, po treated 1 hr prior to serotonin-challenge; format: functional, organism-based; parameters: dose 25 mg/kg; summary of the method: as §3
[9] = test system: Mus musculus; assay: Antidepressant activity in pargyline-pretreated mouse assessed as potentiation of serotonin-induced tremor, head movements, abducted limbs and irritability at 50 mg/kg, po treated 4 hrs prior to serotonin-challenge; format: functional, organism-based; parameters: dose 50 mg/kg; summary of the method: as §3
[10] = test system: Mus musculus; assay: Antidepressant activity in pargyline-pretreated mouse assessed as potentiation of serotonin-induced tremor, head movements, abducted limbs and irritability at 50 mg/kg, po treated 1 hr prior to serotonin-challenge; format: functional, organism-based; parameters: dose 50 mg/kg; summary of the method: as §3
[11] = test system: Mus musculus; assay: Antidepressant activity in pargyline-pretreated mouse assessed as potentiation of DL-DOPA-induced jumping, fighting and squeaking at 20 mg/kg, po treated 4 hrs prior to DL-DOPA-challenge; format: functional, organism-based; parameters: dose 20 mg/kg; summary of the method: as §2
[12] = test system: Mus musculus; assay: Antidepressant activity in pargyline-pretreated mouse assessed as potentiation of serotonin-induced tremor, head movements, abducted limbs and irritability at 25 mg/kg, po treated 4 hrs prior to serotonin-challenge; format: functional, organism-based; parameters: dose 25 mg/kg; summary of the method: as §3
[13] = test system: Mus musculus; assay: Antidepressant activity in pargyline-pretreated mouse assessed as potentiation of serotonin-induced tremor, head movements, abducted limbs and irritability at 100 mg/kg, po treated 4 hrs prior to serotonin-challenge; format: functional, organism-based; parameters: dose 100 mg/kg; summary of the method: as §3
[14] = test system: Mus musculus; assay: Antipsychotic activity in mouse assessed as change in methamphetamine-induced hyperactivity at 10 mg/kg, po relative to control; format: functional; summary of the method: as §1
[15] = test system: Mus musculus; assay: Antipsychotic activity in mouse assessed as change in methamphetamine-induced hyperactivity at 20 mg/kg, po relative to control; format: functional; summary of the method: as §1
[16] = test system: Mus musculus; assay: Antipsychotic activity in po dosed mouse assessed as change in methamphetamine-induced hyperactivity; format: functional
Summary of the method: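 Mice were given test compound orally […] with a 4-hr pretreatment, then methamphetamine 3 mg/kg sc. Three mice were placed per photocell motor-activity chamber, with nine mice per dose. Photocell counts (mean ± SE) were compared with methamphetamine-treated controls and expressed as % change. Significance (p < 0.05) was tested by analysis of variance, then t test or Mann-Whitney U test.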

[17] = Toxicity in ip dosed mouse; format: organism-based; conditions: in vivo
[18] = Toxicity in po dosed mouse; format: organism-based; conditions: in vivo

| Structure (SMILES) | Activity [1] | Activity [2] | Activity [3] | Activity [4] | Activity [5] | Activity [6] | Activity [7] | Activity [8] | Activity [9] | Activity [10] | Activity [11] | Activity [12] | Activity [13] | Activity [14] | Activity [15] | ED50 [16] | LD50 [17] | LD50 [18] |
| --- | --- | --- | --- | --- | --- | --- | --- | --- | --- | --- | --- | --- | --- | --- | --- | --- | --- | --- |
| CN1C2CCC1CC(C1(O)c3ccccc3CCc3ccccc31)C2 (stereo not given) | 11% | inactive | Active | Active | – | – | – | – | – | – | – | – | – | – | – | – | – | – |
| CN(C)C1C=C(C2c3ccccc3C=Cc3ccccc32)CCC1 (stereo not given) | 23% | inactive | Active | Active | Active | inactive | Active | inactive | Active | Active | Active | inactive | Active | – | – | – | – | – |
| CN(C)CCCN1c2ccccc2CCc2ccccc21 [IMIPRAMINE] | – | inactive | Active | Active | – | inactive | Active | – | – | – | – | – | – | 19% | 32% | – | – | – |
| CN1CC2C(C1)C21c2ccccc2CCc2ccc(Cl)cc21 (stereo not given) | 29% | inactive | Active | Active | Active | – | – | inactive | Active | inactive | – | Active | Active | – | – | – | – | – |
| CN(C)C1CCCCC(=C2c3ccccc3CCc3ccccc32)C1 (stereo not given) | 11% | inactive | Active | Active | inactive | – | – | inactive | – | inactive | – | – | – | – | – | – | – | – |
| CN(C)CCCN1c2ccccc2CCc2ccc(Cl)cc21 [CLOMIPRAMINE] | – | – | – | – | Active | – | – | Active | Active | Active | – | Active | Active | – | – | 5 mg/kg | – | – |
| CN1C2CCC1CC(=C1c3ccccc3CCc3ccccc31)C2 | 14% | inactive | inactive | Active | Active | – | – | inactive | inactive | inactive | – | inactive | inactive | – | – | – | 30 mg/kg | 100 mg/kg |

From ChEMBL document CHEMBL3272328, “Novel analogs of tricyclic psychopharmacological agents” (J Med Chem, 1976)
